Test results: ChEMBL document CHEMBL2163321 (J Med Chem, 2012)

How the values were obtained:
Egl nine homolog 1 = Egl nine homolog 1 (Homo sapiens, UniProt Q9GZT9); test: Inhibition of human PHD2 expressed in Escherichia coli by AlphaScreen assay
[1] = molecular target: T1, Gamma-butyrobetaine dioxygenase (Homo sapiens, UniProt O75936); test: Inhibition of human BBOX1 by fluorescence based assay
T1 sequence (O75936 whole entry): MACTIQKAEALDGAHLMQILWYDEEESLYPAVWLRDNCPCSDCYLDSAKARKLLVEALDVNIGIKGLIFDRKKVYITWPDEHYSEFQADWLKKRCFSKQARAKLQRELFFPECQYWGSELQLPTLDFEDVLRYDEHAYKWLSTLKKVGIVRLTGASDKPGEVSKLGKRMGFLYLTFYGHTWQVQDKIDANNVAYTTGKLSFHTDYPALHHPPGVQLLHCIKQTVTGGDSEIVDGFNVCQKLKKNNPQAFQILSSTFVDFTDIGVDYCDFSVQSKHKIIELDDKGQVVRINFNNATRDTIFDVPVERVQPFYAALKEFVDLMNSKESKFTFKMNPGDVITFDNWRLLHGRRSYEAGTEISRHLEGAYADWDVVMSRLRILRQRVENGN

[2] = molecular target: Lysine-specific demethylase 5C (Homo sapiens, UniProt P41229); test: Inhibition of human KDM5C catalytic domain expressed in Sf9 cells using methyl lysine peptide substrate by AlphaScreen assay
Lysine-specific demethylase 5C, sequence (P41229 whole entry, the tested form may be a part): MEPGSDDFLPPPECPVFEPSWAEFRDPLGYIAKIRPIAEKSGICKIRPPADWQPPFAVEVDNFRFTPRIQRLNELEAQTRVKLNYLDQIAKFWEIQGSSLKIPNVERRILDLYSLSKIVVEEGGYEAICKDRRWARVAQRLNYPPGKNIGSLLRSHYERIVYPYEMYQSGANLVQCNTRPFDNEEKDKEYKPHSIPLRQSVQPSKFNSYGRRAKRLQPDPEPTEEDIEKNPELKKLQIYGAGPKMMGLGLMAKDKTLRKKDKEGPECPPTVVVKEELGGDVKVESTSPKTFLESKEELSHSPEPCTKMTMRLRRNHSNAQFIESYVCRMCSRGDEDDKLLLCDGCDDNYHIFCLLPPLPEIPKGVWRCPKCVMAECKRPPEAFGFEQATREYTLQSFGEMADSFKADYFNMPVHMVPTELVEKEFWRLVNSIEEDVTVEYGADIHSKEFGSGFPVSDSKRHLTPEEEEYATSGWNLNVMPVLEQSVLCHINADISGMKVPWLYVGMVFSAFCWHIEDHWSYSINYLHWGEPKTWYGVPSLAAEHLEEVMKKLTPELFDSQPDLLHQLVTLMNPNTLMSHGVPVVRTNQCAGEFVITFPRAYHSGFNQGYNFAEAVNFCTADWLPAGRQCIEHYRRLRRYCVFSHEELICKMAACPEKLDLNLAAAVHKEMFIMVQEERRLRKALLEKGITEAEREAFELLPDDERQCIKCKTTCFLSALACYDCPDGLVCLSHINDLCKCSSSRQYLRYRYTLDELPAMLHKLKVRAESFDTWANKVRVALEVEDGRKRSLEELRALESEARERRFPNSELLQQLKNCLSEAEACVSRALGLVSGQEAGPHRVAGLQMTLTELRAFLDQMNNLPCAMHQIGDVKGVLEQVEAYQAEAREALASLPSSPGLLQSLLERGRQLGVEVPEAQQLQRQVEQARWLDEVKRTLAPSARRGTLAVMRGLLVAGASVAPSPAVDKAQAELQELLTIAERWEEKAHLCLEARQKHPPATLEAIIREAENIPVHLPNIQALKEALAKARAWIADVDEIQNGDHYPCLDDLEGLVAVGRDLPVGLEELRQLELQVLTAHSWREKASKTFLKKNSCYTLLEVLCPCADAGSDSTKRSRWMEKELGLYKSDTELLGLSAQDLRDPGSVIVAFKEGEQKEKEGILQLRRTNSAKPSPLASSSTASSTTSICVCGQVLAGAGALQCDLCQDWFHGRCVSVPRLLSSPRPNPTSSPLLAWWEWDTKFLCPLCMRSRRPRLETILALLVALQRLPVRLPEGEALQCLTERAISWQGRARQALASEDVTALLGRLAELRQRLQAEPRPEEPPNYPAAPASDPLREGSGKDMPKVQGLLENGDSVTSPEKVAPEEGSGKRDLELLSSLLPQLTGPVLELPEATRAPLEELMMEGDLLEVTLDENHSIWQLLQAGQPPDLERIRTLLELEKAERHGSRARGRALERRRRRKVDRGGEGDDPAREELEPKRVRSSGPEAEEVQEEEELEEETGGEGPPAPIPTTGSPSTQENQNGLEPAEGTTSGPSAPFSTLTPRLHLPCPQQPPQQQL
Method in brief: (§1)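 AlphaScreen read-out: immunodetection of the lysine methylation state of the biotinylated histone peptide product, captured on streptavidin and Protein A conjugated beads. Reactions were run in the linear range with 2OG near or below its Km.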

[3] = molecular target: T2, Lysine-specific demethylase 7A (Homo sapiens, UniProt Q6ZMT4); test: Inhibition of human KDM7A catalytic domain expressed in Escherichia coli by MALDI assay
T2 sequence (Q6ZMT4 whole entry): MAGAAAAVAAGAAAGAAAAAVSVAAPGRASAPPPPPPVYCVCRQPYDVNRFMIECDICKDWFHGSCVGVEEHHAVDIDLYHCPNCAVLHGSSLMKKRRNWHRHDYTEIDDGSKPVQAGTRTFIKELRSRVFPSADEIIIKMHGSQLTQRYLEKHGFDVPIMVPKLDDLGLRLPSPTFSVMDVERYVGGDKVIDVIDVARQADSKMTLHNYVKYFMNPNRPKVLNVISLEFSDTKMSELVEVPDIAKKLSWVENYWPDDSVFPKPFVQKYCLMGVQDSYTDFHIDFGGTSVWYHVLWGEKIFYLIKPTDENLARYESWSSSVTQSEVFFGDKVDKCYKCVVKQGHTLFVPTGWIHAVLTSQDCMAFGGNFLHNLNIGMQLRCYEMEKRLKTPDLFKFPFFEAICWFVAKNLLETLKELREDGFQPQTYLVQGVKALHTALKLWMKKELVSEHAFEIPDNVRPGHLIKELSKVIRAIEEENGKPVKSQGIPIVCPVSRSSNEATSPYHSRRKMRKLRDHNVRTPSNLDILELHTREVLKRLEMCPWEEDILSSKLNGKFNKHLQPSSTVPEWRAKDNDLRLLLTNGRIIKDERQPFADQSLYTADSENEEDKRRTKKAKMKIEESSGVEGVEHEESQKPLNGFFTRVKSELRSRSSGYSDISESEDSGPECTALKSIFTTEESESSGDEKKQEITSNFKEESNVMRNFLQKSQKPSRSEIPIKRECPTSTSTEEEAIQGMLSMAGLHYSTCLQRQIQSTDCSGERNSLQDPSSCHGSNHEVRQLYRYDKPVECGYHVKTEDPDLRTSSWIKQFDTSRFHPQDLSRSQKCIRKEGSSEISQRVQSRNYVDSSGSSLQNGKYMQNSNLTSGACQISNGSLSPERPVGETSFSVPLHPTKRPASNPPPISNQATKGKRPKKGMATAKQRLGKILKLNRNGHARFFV

[4] = molecular target: Hypoxia-inducible factor 1-alpha inhibitor (Homo sapiens, UniProt Q9NWT6); test: Inhibition of human FIH expressed in Escherichia coli by MALDI assay
Hypoxia-inducible factor 1-alpha inhibitor, sequence (Q9NWT6 whole entry, the tested form may be a part): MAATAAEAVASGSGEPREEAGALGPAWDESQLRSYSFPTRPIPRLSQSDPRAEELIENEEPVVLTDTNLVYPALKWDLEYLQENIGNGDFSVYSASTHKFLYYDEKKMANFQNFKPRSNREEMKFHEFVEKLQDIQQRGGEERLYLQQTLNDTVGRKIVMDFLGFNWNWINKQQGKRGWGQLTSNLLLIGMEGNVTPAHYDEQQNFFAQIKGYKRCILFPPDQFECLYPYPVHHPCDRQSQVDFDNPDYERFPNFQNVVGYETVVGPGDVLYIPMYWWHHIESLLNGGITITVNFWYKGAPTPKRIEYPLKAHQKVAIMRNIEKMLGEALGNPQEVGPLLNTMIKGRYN

[5] = Inhibition of human KDM3A catalytic domain expressed in Sf9 cells methyl lysine peptide substrate by AlphaScreen assay
Method in brief: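 AlphaScreen activity assay run within the linear range of the reaction. It immunodetects the lysine methylation state of a biotin-conjugated histone peptide product, using Streptavidin- and Protein A-conjugated beads.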

[6] = molecular target: Lysine-specific demethylase 6B (Homo sapiens, UniProt O15054); test: Inhibition of human KDM6B catalytic domain expressed in Escherichia coli using methyl lysine peptide substrate by AlphaScreen assay
Lysine-specific demethylase 6B, sequence (O15054 whole entry, the tested form may be a part): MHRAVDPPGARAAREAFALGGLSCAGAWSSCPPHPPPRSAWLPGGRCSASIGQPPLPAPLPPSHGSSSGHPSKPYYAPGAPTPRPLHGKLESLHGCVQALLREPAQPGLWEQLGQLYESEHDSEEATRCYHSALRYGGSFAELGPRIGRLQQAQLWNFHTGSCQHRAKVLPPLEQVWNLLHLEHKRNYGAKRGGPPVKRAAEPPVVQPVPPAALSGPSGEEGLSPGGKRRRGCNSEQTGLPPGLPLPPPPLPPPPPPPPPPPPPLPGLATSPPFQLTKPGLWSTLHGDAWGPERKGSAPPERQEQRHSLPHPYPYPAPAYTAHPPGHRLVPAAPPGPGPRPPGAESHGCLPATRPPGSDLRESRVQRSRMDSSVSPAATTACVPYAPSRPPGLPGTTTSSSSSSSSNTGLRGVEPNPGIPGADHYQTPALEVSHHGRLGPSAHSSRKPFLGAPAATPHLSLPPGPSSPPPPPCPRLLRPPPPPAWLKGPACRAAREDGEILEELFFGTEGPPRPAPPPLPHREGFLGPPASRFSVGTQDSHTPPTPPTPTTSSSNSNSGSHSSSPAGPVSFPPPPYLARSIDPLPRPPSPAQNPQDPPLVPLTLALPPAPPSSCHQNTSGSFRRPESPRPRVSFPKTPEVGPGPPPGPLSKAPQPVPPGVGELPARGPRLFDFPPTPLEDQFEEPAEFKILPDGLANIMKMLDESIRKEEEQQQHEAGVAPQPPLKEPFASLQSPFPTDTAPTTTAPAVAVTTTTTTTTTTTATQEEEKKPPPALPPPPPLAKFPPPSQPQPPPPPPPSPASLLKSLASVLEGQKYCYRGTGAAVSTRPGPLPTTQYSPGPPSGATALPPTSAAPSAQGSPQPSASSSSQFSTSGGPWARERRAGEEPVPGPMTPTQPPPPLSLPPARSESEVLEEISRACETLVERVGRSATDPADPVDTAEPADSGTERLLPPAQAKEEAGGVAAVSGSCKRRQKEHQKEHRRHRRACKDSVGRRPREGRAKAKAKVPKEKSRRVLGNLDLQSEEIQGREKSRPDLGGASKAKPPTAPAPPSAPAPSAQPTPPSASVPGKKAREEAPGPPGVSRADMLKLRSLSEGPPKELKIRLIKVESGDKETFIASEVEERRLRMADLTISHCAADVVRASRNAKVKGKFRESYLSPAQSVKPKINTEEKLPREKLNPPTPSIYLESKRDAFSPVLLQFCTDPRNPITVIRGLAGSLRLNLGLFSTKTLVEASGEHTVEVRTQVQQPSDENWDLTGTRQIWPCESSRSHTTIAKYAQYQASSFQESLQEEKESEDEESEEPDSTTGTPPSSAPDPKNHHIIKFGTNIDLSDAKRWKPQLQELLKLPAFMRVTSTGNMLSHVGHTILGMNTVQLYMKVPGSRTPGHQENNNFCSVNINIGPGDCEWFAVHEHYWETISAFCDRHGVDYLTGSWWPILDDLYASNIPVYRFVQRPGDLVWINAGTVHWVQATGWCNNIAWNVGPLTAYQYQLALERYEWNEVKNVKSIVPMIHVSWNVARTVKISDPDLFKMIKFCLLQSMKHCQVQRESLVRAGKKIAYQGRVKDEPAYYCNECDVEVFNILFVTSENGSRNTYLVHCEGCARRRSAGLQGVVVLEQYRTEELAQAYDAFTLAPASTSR
Method in brief: as §1

[7] = molecular target: T3, Lysine-specific demethylase 4E (Homo sapiens, UniProt B2RXH2); test: Inhibition of human KDM4E expressed in Escherichia coli using methyl lysine peptide substrate by AlphaScreen assay
T3 sequence (B2RXH2 whole entry): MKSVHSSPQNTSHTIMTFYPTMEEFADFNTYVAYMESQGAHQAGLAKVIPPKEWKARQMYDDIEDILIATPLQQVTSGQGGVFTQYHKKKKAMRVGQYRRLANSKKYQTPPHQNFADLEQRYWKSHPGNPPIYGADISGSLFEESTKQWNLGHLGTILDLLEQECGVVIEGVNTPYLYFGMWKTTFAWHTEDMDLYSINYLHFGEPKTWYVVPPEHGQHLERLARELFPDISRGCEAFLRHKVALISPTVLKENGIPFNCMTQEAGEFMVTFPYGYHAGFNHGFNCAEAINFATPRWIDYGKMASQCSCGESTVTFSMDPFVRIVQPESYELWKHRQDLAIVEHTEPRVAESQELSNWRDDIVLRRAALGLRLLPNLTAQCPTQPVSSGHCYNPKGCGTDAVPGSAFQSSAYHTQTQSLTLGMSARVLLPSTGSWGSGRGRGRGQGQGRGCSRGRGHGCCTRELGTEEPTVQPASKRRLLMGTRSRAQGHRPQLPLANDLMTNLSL
Method in brief: as §1

[8] = molecular target: Histone lysine demethylase PHF8 (Homo sapiens, UniProt Q9UPP1); test: Inhibition of human PHF8 expressed in Escherichia coli using methyl lysine peptide substrate by AlphaScreen assay
Histone lysine demethylase PHF8, sequence (Q9UPP1 whole entry): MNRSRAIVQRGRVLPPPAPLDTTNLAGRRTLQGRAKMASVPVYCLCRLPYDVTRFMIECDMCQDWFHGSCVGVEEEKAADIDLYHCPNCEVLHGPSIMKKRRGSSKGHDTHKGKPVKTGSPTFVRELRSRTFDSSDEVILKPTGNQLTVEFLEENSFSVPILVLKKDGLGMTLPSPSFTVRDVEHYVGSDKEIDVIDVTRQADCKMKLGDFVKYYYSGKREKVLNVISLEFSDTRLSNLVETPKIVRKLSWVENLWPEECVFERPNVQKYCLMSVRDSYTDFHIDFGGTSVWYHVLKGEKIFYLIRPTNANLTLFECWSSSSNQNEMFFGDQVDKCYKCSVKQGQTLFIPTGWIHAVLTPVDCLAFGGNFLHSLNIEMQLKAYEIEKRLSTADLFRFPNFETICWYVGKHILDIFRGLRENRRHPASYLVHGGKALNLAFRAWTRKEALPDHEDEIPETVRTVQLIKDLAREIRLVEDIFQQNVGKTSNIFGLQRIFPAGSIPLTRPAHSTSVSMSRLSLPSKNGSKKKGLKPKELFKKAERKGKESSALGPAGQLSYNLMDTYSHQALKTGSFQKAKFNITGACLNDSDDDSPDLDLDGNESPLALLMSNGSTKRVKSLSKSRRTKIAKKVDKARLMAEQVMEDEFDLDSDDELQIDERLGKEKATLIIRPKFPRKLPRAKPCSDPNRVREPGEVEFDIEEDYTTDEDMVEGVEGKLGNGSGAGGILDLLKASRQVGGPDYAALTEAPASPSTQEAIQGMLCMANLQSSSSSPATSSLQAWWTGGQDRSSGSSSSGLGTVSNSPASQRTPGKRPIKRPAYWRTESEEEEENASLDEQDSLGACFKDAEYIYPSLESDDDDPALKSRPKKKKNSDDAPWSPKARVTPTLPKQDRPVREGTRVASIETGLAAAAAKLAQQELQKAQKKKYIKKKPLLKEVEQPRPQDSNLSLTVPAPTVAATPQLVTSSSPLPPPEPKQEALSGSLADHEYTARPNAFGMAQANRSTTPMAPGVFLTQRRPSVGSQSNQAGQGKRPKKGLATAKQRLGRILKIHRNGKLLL

[9] = molecular target: T4, Lysine-specific demethylase 2A (Homo sapiens, UniProt Q9Y2K7); test: Inhibition of human KDM2A expressed in Escherichia coli using methyl lysine peptide substrate by AlphaScreen assay
T4 sequence (Q9Y2K7 whole entry): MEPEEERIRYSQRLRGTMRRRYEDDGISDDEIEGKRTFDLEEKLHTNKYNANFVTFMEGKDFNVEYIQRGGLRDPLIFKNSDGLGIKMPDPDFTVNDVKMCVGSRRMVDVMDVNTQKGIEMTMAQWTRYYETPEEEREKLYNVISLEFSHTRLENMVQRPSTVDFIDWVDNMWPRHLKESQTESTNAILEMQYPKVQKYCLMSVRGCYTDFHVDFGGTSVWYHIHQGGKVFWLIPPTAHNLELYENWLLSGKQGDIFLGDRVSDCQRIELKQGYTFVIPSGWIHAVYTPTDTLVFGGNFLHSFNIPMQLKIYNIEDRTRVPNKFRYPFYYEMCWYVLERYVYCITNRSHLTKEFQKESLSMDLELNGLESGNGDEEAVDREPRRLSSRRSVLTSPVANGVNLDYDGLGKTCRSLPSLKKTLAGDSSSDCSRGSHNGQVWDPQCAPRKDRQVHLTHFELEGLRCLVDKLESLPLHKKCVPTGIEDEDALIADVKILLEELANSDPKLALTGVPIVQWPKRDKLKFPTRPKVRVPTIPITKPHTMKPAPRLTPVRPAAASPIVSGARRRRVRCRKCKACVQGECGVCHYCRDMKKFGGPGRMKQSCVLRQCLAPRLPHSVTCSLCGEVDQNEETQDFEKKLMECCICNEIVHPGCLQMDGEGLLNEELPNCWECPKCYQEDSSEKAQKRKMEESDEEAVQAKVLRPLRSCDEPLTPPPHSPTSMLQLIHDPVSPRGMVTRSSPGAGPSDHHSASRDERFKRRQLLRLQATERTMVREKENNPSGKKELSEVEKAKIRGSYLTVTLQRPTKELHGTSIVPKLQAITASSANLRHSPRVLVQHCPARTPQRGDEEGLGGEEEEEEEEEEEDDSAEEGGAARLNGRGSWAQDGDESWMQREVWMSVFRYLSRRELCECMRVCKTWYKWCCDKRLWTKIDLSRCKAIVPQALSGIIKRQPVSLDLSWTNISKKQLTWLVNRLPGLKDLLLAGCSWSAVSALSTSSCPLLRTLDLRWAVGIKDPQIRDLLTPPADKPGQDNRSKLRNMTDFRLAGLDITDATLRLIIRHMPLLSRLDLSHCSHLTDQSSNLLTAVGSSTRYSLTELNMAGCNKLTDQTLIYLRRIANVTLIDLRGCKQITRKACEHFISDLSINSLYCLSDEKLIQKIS

Egl nine homolog 1, sequence (Q9GZT9 whole entry): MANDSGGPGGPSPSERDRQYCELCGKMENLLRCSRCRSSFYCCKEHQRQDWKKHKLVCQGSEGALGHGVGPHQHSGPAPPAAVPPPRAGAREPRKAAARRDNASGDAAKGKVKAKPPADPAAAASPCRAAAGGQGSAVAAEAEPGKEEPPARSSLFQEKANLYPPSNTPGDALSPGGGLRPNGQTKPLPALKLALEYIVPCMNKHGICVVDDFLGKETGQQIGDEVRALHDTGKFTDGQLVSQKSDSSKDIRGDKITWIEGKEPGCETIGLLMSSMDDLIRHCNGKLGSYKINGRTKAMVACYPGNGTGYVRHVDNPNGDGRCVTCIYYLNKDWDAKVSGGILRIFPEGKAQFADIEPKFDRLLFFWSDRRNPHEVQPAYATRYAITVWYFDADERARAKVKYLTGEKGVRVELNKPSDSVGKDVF

SMILES | IC50 (Egl nine homolog 1) [µM] | IC50 [1] [µM] | IC50 [2] [µM] | IC50 [3] [µM] | IC50 [4] [µM] | IC50 [5] [µM] | IC50 [6] [µM] | IC50 [7] [µM] | IC50 [8] [µM] | IC50 [9] [µM]
CN(C)NC(=O)CCC(=O)O | > 100 | > 100 | > 100 | 2.1 | > 100 | 127 | > 100 | > 100 |  | 
C[N+](C)(C)NC(=O)CCC(=O)O | > 100 | > 100 | > 100 |  | > 100 | > 100 | > 100 | > 100 | 35 | 63
CNNC(=O)CCC(=O)O | 14.2 | > 100 | 1.1 |  | > 100 | > 100 | > 100 | 4.3 | 3.4 | 0.37
NNC(=O)CCC(=O)O | > 100 | > 100 | 0.48 |  | > 100 | > 100 | > 100 | 0.2 | 0.48 | 0.25
CN(C)N(C)C(=O)CCC(=O)O | > 100 | > 100 | > 100 |  | > 100 | > 100 | > 100 | > 100 | 11.5 | 3.7
CC(C)NC(=O)CCC(=O)O | > 100 | > 100 | > 100 |  | > 100 | > 100 | > 100 | > 100 | > 100 | > 100
CN(C)OC(=O)CCC(=O)O | 6.3 | > 100 | 42 |  | > 100 | > 100 | 41.7 | > 100 | 6.9 | 9.1
CN(C)NC(=O)CCC(=O)NN(C)C | > 100 | > 100 | > 100 |  | > 100 | > 100 | > 100 | > 100 | 117 | > 100
O=C(O)CCC(=O)NO | 19.6 | > 100 | 1.9 |  | > 100 | 3 | 1.1 | 0.4 | 1.7 | 0.43
CC(=O)CC(=O)CCC(=O)O [SUCCINYLACETONE] | > 100 | > 100 | 4.5 |  | > 100 | 12.7 | 16.5 | 23.9 | 2.3 | 0.57
